An excerpt weighted towards active compounds, which were near 1.8% of everything screened.
NR2E3 ag-1 – human photoreceptor-specific nuclear receptor agonism | Q9Y5X4 | CHO-S Gal4-NCOR/VP16-NR2E3 two-hybrid, luciferase | inhibition of corepressor binding, % at 3.98 µM | actives 0.35% (n = 360,000);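 active = inhibition above the mean of all tested compounds plus 3 SD, cut at about 70% in these data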;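 note: 0% = DMSO with NR2E3 transfected cells and 100% = cells lacking NR2E3 construct; higher means lower luciferase signal from less NR2E3 corepressor binding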
NR2E3 ag-2 – agonists of human nuclear receptor NR2E3; AID 2300; Q9Y5X4; GST-NR2E3/biotin-RetCOR TR-FRET, 1536-well; actives 0.12% (n = 320,000); inhibition of corepressor binding, % at 4.78 µM;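 active = percent inhibition above the cutoff of mean plus 3 SD of all tested compounds, set per screening campaign, cut at about 20% in these data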;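 note: 0% = DMSO wells and 100% = biotin wells as full block of FRET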
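Material: NR2E3–RetCOR corepressor complex | Quantity: 1.35 nM GST-tagged NR2E3 final | Schedule: 5 h at 4 °C | Replication: Singlicate compound wells | Reagent: RetCOR corepressor, biotinylated, 7 nM | Controls: Biotin wells as high control, 0.6% DMSO wells as low control | Signal: TR-FRET, Eu(K)-anti-GST donor, streptavidin-D2 acceptor, ex 340, em 617/671 nm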
PG9 Ab binder – small molecules binding HIV-1 gp120 antibody PG9; TR-FRET gp120-PG9 antibody binding; inhibition, % at 6.7 µM; actives 0.43% (n = 360,000); AID 624416; in the data active = inhibition above about 8.5%
NR1D1 modulator – modulates human Rev-erb alpha binding to DNA; P20393; Rev-erbα–FITC-DNA binding, fluorescence polarization, 90 min; activity, % at 10 µM; actives 0.79% (n = 370,000);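 active = activity above about 14%, limit read from the data; passing the limit was not always enough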;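 note: 0% = DMSO wells with 35 nM protein and 100% = DMSO wells with 750 nM protein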
Target sequence (P20393 whole entry, looked up): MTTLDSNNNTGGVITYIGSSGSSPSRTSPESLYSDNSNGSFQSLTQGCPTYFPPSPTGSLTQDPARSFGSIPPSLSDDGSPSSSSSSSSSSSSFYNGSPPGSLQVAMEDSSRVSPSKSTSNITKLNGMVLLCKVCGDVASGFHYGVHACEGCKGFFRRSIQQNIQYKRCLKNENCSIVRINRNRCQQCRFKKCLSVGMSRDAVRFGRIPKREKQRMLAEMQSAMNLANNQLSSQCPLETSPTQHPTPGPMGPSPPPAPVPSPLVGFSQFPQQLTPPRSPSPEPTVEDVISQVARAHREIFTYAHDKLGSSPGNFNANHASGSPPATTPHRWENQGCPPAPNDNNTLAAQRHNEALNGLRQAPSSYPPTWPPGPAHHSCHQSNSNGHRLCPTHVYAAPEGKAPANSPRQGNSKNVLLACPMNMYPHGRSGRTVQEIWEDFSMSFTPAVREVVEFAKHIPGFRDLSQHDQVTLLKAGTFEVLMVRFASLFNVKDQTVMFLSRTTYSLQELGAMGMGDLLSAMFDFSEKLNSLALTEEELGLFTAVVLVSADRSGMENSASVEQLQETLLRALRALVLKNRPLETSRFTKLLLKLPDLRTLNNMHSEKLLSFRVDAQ
GalR3 antag – blocks the human galanin receptor 3. O60755. inhibition, % at 3 µM. HEK293 GalR3-CNG cAMP membrane potential fluorescence; galR3 body fused to GalR1 C-terminus. actives 0.44% (n = 360,000);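 active = inhibition above the screen-wide average plus 3 SD, cut at about 13% in these data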;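 note: forskolin and galanin both at EC90 stimulate the cells; cAMP rise reported by CNG channel membrane potential dye signal; 0% = forskolin plus galanin with DMSO and 100% = forskolin alone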
NR2E3 ag conf – NR2E3 agonism confirmed in two-hybrid assay. inhibition, % at 3.98 µM. actives 51% (n = 2,300). shares compounds with NR2E3 ag-1. CHO-S mammalian two-hybrid NR2E3-NCOR, luciferase luminescence;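 active = average inhibition above a cutoff equal to the mean inhibition of all tested compounds plus one SD, cut at about 70% in these data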;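 note: 0% = DMSO in NR2E3 cells and 100% = DMSO in cells lacking NR2E3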
GAL4-VP16 luc – GAL4-VP16 reporter inhibition in NR2E3 agonist counterscreen; shares compounds with NR2E3 ag-1; actives 29% (n = 2,300); AID 624379; CHO-S GAL4-VP16 luciferase reporter, luminescence; inhibition, % at 3.98 µM;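 active = mean inhibition above a cutoff equal to the average over all tested compounds plus one standard deviation, cut at about 70% in these data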;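 note: luciferase from a UAS reporter driven by GAL4-VP16 transactivation; 0% = DMSO with VP16-transfected cells and 100% = DMSO with cells lacking VP16; higher means less reporter light so more repression of VP16 activity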
The depositor's hits bear a star; nt = not tested or not shown.

SMILES | NR2E3 ag-1 | NR2E3 ag-2 | PG9 Ab binder | NR1D1 modulator | GalR3 antag | NR2E3 ag conf | GAL4-VP16 luc
CC1CC(C)CN(C(=O)CSc2nnc(N)s2)C1 (centres undefined) | 8 | 1 | -1 | 1 | 1 | nt | nt
O=NN(CCc1ccncc1)c1ccc(OCc2ccccc2)cc1 | 86* | 0 | 0 | -2 | 3 | 95* | 85*
COc1cc(/C=N/NC(=O)c2cc(C34CC5CC(CC(C5)C3)C4)[nH]n2)ccc1O | 70* | 2 | 0 | 1 | -4 | 12 | 7
COC(=O)[C@H](C)NC(=O)[C@@H]1CCCN1C(=O)CNP(=O)(OCc1ccccc1)OCc1ccccc1 | nt | nt | nt | -1 | nt | nt | nt
CCCCN1C(=O)/C(=C/C=C2\N(C)c3ccccc3C2(C)C)SC1=S | nt | 1 | nt | nt | nt | nt | nt
CCCCCCCCCCCCCCCC[n+]1cccc2ccccc21 | 24 | 0 | 1 | 7 | -3 | nt | nt
CCOC(=O)[C@@]12CN(C(=O)OC(C)(C)C)CC=C1N(Cc1ccc(OC)cc1)C(=O)[C@H]2CC(=O)N1CCN(C(=O)C2CC2)CC1 | nt | nt | nt | 1 | nt | nt | nt
O=c1c2cnn(-c3ccccc3)c2nc(-c2cccs2)n1-c1cccc(Cl)c1 | -9 | 2 | -2 | 3 | -10 | nt | nt
NS(=O)(=O)c1cccc(C(=O)NC2CCSc3ccccc32)c1 (centres undefined) | -3 | 4 | 0 | 5 | -9 | nt | nt
Cc1cc(Nc2nc3ccccc3[nH]c2=O)n(-c2ccccc2)n1 | 52 | -1 | 0 | -6 | -2 | 40 | 22
CCc1nnc(NC(=O)CSc2nnc(CNC(=O)c3ccccc3F)n2C)s1 | -23 | -2 | -1 | 2 | -10 | nt | nt
C[C@]12C=CC(=O)C=C1CCC1C3C[C@@H](O)[C@](O)(C(=O)CO)[C@@]3(C)C[C@H](O)[C@@]12F (some centres undefined) | nt | nt | nt | 0 | nt | nt | nt
CCC[C@H]1[C@@H](NC(=O)c2ccc(C)cc2)CC[C@@]23CCCN2C(=O)CCC[C@@H]13 | nt | nt | nt | 1 | nt | nt | nt
COc1ccc(CCN(C)C(=O)COc2ccc(C(=O)c3ccccc3)cc2)cc1OC | 10 | -3 | 0 | 3 | -4 | nt | nt
COc1cc(/C=N/NC(=O)c2[nH]nc3c2CCc2ccccc2-3)ccc1O | 48 | 2 | 0 | 2 | -5 | 8 | -16
CCCCOc1ccc(S(=O)(=O)NNC(=O)c2cc3ccccc3o2)cc1 | 36 | -2 | -2 | 0 | -3 | nt | nt
C[C@@H]1CN([C@H](C)CO)C(=O)c2cc(NC(=O)Nc3ccc(F)cc3)ccc2O[C@@H](C)CCCCO[C@@H]1CN(C)C(=O)CCCN(C)C | nt | nt | 1 | -3 | -8 | nt | nt
Cc1nn(-c2ccccc2)c2sc(C(=O)NCc3ccc4c(c3)OCO4)cc12 | nt | nt | nt | -7 | nt | nt | nt
O=C(Nc1ccc(Cl)cc1)Nc1nnc(-c2ccncc2)s1 | -8 | 2 | 0 | -21 | 5 | nt | nt
CCCCCCCCC[n+]1cccc2c3ccccc3ccc21 | 82* | 4 | nt | nt | nt | 99* | 74*
COC1=C(OC)C(=O)C(Sc2ccc3ccccc3c2)=CC1=O | 84* | nt | -1 | 0 | -4 | 94* | 61
CC[C@@H]1OC(=O)C[C@@H](O)[C@H](C)[C@@H](O[C@@H]2O[C@H](C)[C@@H](O)[C@H](N(C)C)[C@H]2O)[C@@H](CCN2C[C@H](C)C[C@H](C)C2)C[C@@H](C)C(=O)/C=C/C(C)=C\[C@@H]1CO[C@@H]1O[C@H](C)[C@@H](O)[C@@H](OC)[C@H]1OC | nt | nt | nt | -5 | nt | nt | nt
Cc1ccc(NC(=S)NC2CCSc3ccccc32)cc1C (centres undefined) | 66 | 1 | -2 | -2 | -4 | -8 | 17
Cn1nnnc1Sc1ncnc2scc(-c3ccc(Br)cc3)c12 | 49 | nt | 0 | 6 | -4 | -25 | -22
O=C(CCc1nc(-c2ccccc2F)no1)NCCc1cccc(F)c1 | nt | nt | nt | 3 | nt | nt | nt
SMILES | NR2E3 ag-1 | NR2E3 ag-2 | PG9 Ab binder | NR1D1 modulator | GalR3 antag | NR2E3 ag conf | GAL4-VP16 luc
COC(=O)/C=c1/sc2nc3ccccc3n2c1=O | 4 | 2 | 2 | 3 | -2 | nt | nt
COc1cc(/C=C2\CC/C(=C\c3cc(OC)c(O)c(OC)c3)C2=O)cc(OC)c1O | 77* | 7 | -7 | -14 | 0 | 96* | 67
N#C/C(=N/Nc1ccc(OC(F)(F)F)cc1)C(N)=S | 93* | -1 | -2 | 0 | -5 | 93* | 58
CCCCNC(=O)C1(C(=O)c2ccc(OC)cc2)CC(C(=O)OCC)=NO1 (centres undefined) | nt | nt | nt | -5 | nt | nt | nt
COC(=O)C1CCCN(C(=O)C(Cc2ccc3c(c2)OCO3)NC(C)=O)C1 (centres undefined) | nt | nt | nt | 0 | nt | nt | nt
CC=C1OC(n2cnc3c(N)ncnc32)C(O)C1O (centres undefined) | -1 | nt | 1 | -11 | -3 | nt | nt
CCc1ccc(-c2nc(CSCC(=O)NCCCN3CCCC3=O)c(C)o2)cc1 | 71* | 0 | 1 | 5 | -4 | 90* | 63
CCOc1ccc(Br)cc1CC(=O)O | 21 | 3 | 0 | -4 | 1 | nt | nt
O=S(=O)(Nc1ccc(Cl)cc1NS(=O)(=O)c1ccccc1)c1ccccc1 | 82* | nt | 0 | -7 | -6 | 95* | 65
Cc1ccc(S(=O)(=O)Nc2cccc3ncccc23)s1 | 102* | 3 | nt | nt | nt | 53 | 5
CCCC[C@@H]1C=C(C(=O)O)[C@H](c2ccc(Cl)c(Cl)c2)N1S(=O)(=O)c1ccc(C)cc1 | 85* | nt | 2 | 4 | -4 | 33 | 37
Cc1cc2nc(-c3ccc[nH]c3=O)n(Cc3ccc(F)cc3)c2cc1C | -38 | 2 | 0 | 6 | -10 | nt | nt
CN(C)c1ncnc2c1nnn2C1OC(CO)C(O)C1O (centres undefined) | 89* | nt | -1 | -3 | -8 | -9 | 61
COC(=O)C1(C)CCc2cc(OC)ccc2C1=O (centres undefined) | -16 | 0 | 1 | 3 | -9 | nt | nt
Cn1c(=O)oc2cc(S(=O)(=O)N3CCN(CCO)CC3)ccc21 | nt | nt | nt | -5 | nt | nt | nt
CC(Oc1ccc(Cl)cc1Cl)c1nc(-c2ccc(NC(=O)c3cccnc3)cc2)no1 (centres undefined) | 15 | 0 | -3 | -1 | -4 | nt | nt
O=C(C1=C(c2ccccc2)C(=O)c2ccccc2C1=O)c1ccccc1 | 78* | nt | -1 | 3 | -11 | 99* | 93*
Cc1cc(C(=O)COc2cccnc2[N+](=O)[O-])c(C)n1-c1ccccc1F | 50 | -3 | 1 | -4 | 5 | 58 | 35
O=C(CSc1nnc(COc2ccccc2)n1-c1ccccc1)Nc1ccc2c(c1)OCCO2 | nt | nt | nt | -6 | nt | nt | nt
Cc1cc(-c2n[nH]c(=S)n2N=Cc2ccc(OCc3ccccc3)cc2)n[nH]1 | nt | nt | nt | -1 | nt | nt | nt
CO/N=C(/C(=O)N[C@H]1C(=O)N2C(C(=O)O)=C(CSc3nnnn3C)CSC12)c1csc(N)n1 (some centres undefined) | nt | nt | nt | 10 | nt | nt | nt

Compound activity (PubChem)
